Assay results from ChEMBL document CHEMBL1649098 (ACS Med Chem Lett, 2011).
Activity calls are given as the source filed them.

How the values were obtained:
[1] = molecular target: T1, Fatty-acid amide hydrolase 1 (Homo sapiens) (UniProt O00519); assay: Irreversible inhibition of His-tagged human FAAH N-terminal transmembrane-deleted truncated form expressed in Escherichia coli assessed as ratio of Kinact to Ki by GDH-coupled FAAH assay
T1 sequence (whole entry): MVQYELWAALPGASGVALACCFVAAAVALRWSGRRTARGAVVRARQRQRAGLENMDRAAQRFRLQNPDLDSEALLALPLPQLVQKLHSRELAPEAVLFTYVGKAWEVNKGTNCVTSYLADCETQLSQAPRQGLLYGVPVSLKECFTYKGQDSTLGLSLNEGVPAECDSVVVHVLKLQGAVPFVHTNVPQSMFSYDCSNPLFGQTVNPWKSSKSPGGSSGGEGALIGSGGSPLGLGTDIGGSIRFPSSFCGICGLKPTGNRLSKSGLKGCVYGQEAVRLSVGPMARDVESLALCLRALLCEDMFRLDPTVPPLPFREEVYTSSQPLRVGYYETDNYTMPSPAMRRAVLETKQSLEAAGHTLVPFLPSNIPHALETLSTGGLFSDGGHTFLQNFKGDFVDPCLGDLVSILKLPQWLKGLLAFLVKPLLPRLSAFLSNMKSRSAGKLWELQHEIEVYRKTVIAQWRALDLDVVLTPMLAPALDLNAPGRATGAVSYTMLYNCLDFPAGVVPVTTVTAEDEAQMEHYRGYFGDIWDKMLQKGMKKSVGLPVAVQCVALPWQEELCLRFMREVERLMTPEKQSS
Method in brief: (§1)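 Irreversible potency was measured as the second-order rate constant kinact/Ki in an enzyme-coupled FAAH assay (human or rat enzyme). Values are the average of at least two independent determinations ±SD.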

[2] = molecular target: T2, Fatty-acid amide hydrolase 1 (Rattus norvegicus) (UniProt P97612); assay: Irreversible inhibition of His-tagged rat FAAH N-terminal transmembrane-deleted truncated form expressed in Escherichia coli assessed as ratio of Kinact to Ki by GDH-coupled FAAH assay; method in brief: as §1
T2 sequence (whole entry): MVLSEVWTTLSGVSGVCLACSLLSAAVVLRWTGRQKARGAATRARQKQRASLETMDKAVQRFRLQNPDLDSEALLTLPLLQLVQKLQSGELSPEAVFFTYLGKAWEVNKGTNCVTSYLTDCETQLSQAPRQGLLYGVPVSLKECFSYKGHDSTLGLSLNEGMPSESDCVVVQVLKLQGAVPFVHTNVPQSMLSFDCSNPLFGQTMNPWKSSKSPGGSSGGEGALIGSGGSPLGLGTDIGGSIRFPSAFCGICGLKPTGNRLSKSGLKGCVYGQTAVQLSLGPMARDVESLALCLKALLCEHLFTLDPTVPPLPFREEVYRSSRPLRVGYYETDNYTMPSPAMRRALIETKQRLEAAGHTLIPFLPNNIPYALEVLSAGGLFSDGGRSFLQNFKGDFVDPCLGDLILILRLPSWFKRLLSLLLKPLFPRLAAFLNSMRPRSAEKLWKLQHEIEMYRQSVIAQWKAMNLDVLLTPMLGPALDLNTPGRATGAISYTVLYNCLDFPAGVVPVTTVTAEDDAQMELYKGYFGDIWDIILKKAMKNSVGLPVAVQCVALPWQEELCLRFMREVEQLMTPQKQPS

Cytochrome P450 3A4 [3] = molecular target: T3, Cytochrome P450 3A4 (Homo sapiens, UniProt P08684); assay: Inhibition of CYP3A4 uisng testosterone substrate; type: ADME
T3 sequence (P08684 whole entry): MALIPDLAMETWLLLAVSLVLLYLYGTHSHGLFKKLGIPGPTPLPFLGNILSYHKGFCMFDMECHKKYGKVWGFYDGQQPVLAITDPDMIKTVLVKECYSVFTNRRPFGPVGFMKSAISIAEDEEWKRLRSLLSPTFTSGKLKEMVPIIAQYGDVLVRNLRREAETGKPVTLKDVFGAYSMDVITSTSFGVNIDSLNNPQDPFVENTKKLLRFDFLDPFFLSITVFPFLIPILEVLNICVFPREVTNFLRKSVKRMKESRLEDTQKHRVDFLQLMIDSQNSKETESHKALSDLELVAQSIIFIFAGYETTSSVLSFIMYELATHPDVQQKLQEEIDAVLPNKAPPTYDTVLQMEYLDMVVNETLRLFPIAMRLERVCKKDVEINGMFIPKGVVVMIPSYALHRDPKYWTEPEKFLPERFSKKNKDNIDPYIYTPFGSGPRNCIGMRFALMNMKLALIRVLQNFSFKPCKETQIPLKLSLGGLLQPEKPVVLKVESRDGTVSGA
Method in brief: (§2)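 CYP inhibition was tested in human liver microsomes with relevant probe substrates.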

Cytochrome P450 2D6 = Cytochrome P450 2D6 (Homo sapiens, UniProt P10635); assay: Inhibition of CYP2D6; type: ADME; method in brief: as §2
Chain of Cytochrome P450 2D6 (P10635 whole entry): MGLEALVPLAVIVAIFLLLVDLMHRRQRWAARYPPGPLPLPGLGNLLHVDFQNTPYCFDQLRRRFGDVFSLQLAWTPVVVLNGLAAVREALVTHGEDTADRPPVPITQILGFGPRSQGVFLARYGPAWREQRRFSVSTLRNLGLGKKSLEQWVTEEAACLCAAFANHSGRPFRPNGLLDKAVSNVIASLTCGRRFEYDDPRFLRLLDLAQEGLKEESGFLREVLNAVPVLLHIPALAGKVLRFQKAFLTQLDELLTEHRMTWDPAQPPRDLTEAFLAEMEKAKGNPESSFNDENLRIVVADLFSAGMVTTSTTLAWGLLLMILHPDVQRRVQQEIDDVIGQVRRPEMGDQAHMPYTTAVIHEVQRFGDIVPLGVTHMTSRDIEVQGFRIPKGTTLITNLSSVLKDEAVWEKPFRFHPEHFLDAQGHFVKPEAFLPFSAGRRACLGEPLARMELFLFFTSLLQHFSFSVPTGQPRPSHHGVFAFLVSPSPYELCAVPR

Cytochrome P450 3A4 [4] = molecular target: T3, Cytochrome P450 3A4; assay: Inhibition of CYP3A4 uisng midazolam substrate; type: ADME; method in brief: as §2
[5] = molecular target: T1, Fatty-acid amide hydrolase 1 (Homo sapiens); conditions: 100 uM
[6] = molecular target: T1, Fatty-acid amide hydrolase 1 (Homo sapiens); conditions: 10 uM
Mus musculus = organism: Mus musculus; assay: Inhibition of fluorophosphonate-reactive 55/65 kDa serine proteases in mouse liver soluble proteomes at 100 uM by competitive activity based protein profiling
Method in brief: (§3)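 Competitive activity-based protein profiling of human or mouse liver soluble proteome. Proteome was treated with inhibitor at 10 or 100 μM, or DMSO, then labelled with FP-rhodamine. Serine hydrolases were resolved on gel and read by fluorescent gel imaging. Bands with reduced labelling intensity in the presence of inhibitor were scored as targets.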

Homo sapiens = organism: Homo sapiens; assay: Inhibition of fluorophosphonate-reactive 55/65 kDa serine proteases in human liver soluble proteomes at 100 uM by competitive activity based protein profiling; method in brief: as §3
[7] = molecular target: T4, Fatty-acid amide hydrolase 1 (Mus musculus) (UniProt O08914); assay: Inhibition of FAAH in mouse brain membrane proteomes at 10 uM by competitive activity based protein profiling; type: cell membranes
T4 sequence (whole entry): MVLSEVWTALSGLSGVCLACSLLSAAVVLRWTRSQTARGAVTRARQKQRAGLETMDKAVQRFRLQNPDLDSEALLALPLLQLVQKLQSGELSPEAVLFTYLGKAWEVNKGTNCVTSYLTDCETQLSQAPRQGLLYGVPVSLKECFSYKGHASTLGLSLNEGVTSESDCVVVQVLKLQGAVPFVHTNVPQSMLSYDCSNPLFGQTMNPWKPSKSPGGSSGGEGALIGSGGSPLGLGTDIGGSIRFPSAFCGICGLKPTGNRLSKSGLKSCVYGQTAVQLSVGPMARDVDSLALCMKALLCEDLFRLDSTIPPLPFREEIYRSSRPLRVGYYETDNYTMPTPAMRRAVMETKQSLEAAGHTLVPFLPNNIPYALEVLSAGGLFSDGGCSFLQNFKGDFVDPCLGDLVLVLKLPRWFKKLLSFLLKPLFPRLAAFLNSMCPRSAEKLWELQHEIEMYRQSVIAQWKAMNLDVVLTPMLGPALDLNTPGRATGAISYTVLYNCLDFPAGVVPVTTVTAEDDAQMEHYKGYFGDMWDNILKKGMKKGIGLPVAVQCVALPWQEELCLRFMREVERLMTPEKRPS
Method in brief: (§4)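 Competitive activity-based protein profiling used human and mouse brain membrane and soluble liver proteomes. Each was treated with compound at 10 or 100 μM or with DMSO, then labelled with FP-rhodamine. Serine hydrolases were resolved on fluorescent gels. Enzymes with reduced labelling intensity in the presence of inhibitor were scored as targets.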

[8] = molecular target: T4, Fatty-acid amide hydrolase 1 (Mus musculus); assay: Inhibition of FAAH in mouse brain membrane proteomes at 100 uM by competitive activity based protein profiling; type: cell membranes; method in brief: as §4
Rattus norvegicus [9] = assay: Antihyperalgesic activity in orally dosed Sprague-Dawley rat model of complete Freund's adjuvant-induced inflammatory pain model assessed as reduction in mechanical allodynia measured 4 hrs post dose; type: functional
Method in brief: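 CFA was injected subcutaneously into the plantar surface of the rat hind paw. Oral dosing at 0.1-10 mg/kg began 5 days post-injection, once mechanical paw withdrawal threshold had fallen. Mechanical allodynia was read as paw withdrawal threshold 4 h after dosing. n=8 rats per group; significance versus vehicle-treated groups at p<0.05.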

Rattus norvegicus [10] = organism: Rattus norvegicus; conditions: Sprague-Dawley, 10 mg/kg

Structure (SMILES)	Ratio [1] [M⁻¹ s⁻¹]	Ratio [2] [M⁻¹ s⁻¹]	other results
O=C(Nc1cccnc1)N1CC/C(=C/c2cccc(Oc3ccc(C(F)(F)F)cn3)c2)C1	< 16	–	–
O=C(Nc1cccnn1)N1CCC(=Cc2cccc(Oc3ccc(C(F)(F)F)nc3)c2)CC1	26600	2020	–
O=C(Nc1ccccn1)N1CCC(=Cc2cccc(Oc3ccc(C(F)(F)F)cn3)c2)CC1	6090	563	–
O=C(Nc1cnccn1)N1CCC(=Cc2cccc(Oc3ccc(C(F)(F)F)cn3)c2)CC1	42600	23700	IC50 (Cytochrome P450 3A4 [3]): 23.5 µM; IC50 (Cytochrome P450 2D6): 25.1 µM; IC50 (Cytochrome P450 3A4 [4]): 30 µM
O=C(Nc1cccnn1)N1CCC(=Cc2cccc(Oc3ccccc3)c2)CC1	1530	1900	–
O=C(Nc1ccccc1)N1CCC(=Cc2cccc(Oc3ccc(C(F)(F)F)cn3)c2)CC1	4800	584	–
Cc1ccc(NC(=O)N2CCC(=Cc3cccc(Oc4ccc(C(F)(F)F)cn4)c3)CC2)cn1	13100	5210	IC50 (Cytochrome P450 3A4 [3]): 3 µM; IC50 (Cytochrome P450 2D6): 1.6 µM; IC50 (Cytochrome P450 3A4 [4]): 11.8 µM
Cc1ccc(Oc2cccc(C=C3CCN(C(=O)Nc4cccnn4)CC3)c2)nc1	21500	5530	–
NC(=O)c1cccc(-c2cccc(OC(=O)NC3CCCCC3)c2)c1	–	–	inhibition [5]: Active; inhibition [6]: Active; inhibition (Mus musculus): Active; inhibition (Homo sapiens): Active; inhibition [7]: Active; inhibition [8]: Active
O=C(Nc1cccnc1)N1CCC/C(=C\c2cccc(Oc3ccc(C(F)(F)F)cn3)c2)C1	1150	233	–
O=C(Nc1cccnn1)N1CCC(=Cc2cccc(Oc3ccc(C4CC4)cn3)c2)CC1	28800	46300	–
O=C(Nc1cccnc1)N1CCC(=Cc2cccc(Oc3ccc(C(F)(F)F)cn3)c2)CC1	21600	15100	IC50 (Cytochrome P450 3A4 [3]): 0.8 µM; IC50 (Cytochrome P450 2D6): 1.4 µM; IC50 (Cytochrome P450 3A4 [4]): 4.3 µM
CCOc1ccc(Oc2cccc(C=C3CCN(C(=O)Nc4cccnn4)CC3)c2)nc1	9230	11700	–
O=C(Nc1cccnc1)N1CC(=Cc2cccc(Oc3ccc(C(F)(F)F)cn3)c2)C1	298	173	–
O=C(Nc1cccnn1)N1CCC(=Cc2cccc(Oc3ccc(C(F)(F)F)cc3)c2)CC1	18900	22900	–
COc1ccc(NC(=O)N2CCC(=Cc3cccc(Oc4ccc(C(F)(F)F)cn4)c3)CC2)cn1	16000	11400	–
Cc1ccnc(Oc2cccc(C=C3CCN(C(=O)Nc4cccnn4)CC3)c2)c1	1580	–	–
Cc1cccnc1Oc1cccc(C=C2CCN(C(=O)Nc3cccnn3)CC2)c1	2200	256	–
O=C(Nc1cccnc1)N1CCC(Cc2cccc(Oc3ccc(C(F)(F)F)cn3)c2)CC1	–	–	MED (Rattus norvegicus [9]): 3 mg/kg
COc1ccc2cc([C@H](C)C(=O)O)ccc2c1	–	–	inhibition (Rattus norvegicus [10]): Active
O=C(Nc1cccnc1)N1CC/C(=C\c2cccc(Oc3ccc(C(F)(F)F)cn3)c2)C1	144	–	–
O=C(Nc1cccnc1)N1CCC/C(=C/c2cccc(Oc3ccc(C(F)(F)F)cn3)c2)C1	35	22	–
O=C(Nc1cccnc1)N1CCC(Cc2cccc(Oc3ccc(C(F)(F)F)cn3)c2)C1 (centres undefined)	88	–	–
Cc1noc(NC(=O)N2CCC(=Cc3cccc(Oc4ccc(C(F)(F)F)cn4)c3)CC2)c1C	7990	54400	–
O=C(Nc1noc2ccccc12)N1CCC(=Cc2cccc(Oc3ccc(C(F)(F)F)cn3)c2)CC1	3930	30200	–
Cc1cccc(Oc2cccc(C=C3CCN(C(=O)Nc4cccnn4)CC3)c2)n1	1090	586	–
